Data taken from ChEMBL document CHEMBL4387759, “Discovery of novel N-methyl carbazole tethered rhodanine derivatives as direct inhibitors of Mycobacterium tuberculosis InhA” (Bioorg Med Chem Lett, 2019).
In brackets after ≈: the same amount, converted by molar mass.

What was measured:
[1] = system: Mycobacterium tuberculosis; experiment: Antimycobacterial activity against Mycobacterium tuberculosis H37Rv incubated for 5 days under aerobic condition by fluorescence assay; format: functional, organism-based; settings: 120 h
Summary of the method: (§1)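 M. tuberculosis H37Rv grown aerobically; dual read-out assay (OD590 plus fluorescence); MIC and IC50 values reported; run at IDRI under NIAID screening programme.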

Vero = experiment: Cytotoxicity against African green monkey Vero cells measured after 72 hrs by MTS-PMS assay; format: cell-based; settings: Chlorocebus sabaeus
Summary of the method: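 Cells exposed 72 h; viability read with a non-radioactive cell proliferation assay; IC50 determined.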

[2] = Selectivity index, ratio of IC50 for African green monkey Vero cells to IC50 for Mycobacterium tuberculosis H37Rv; format: toxicity; settings: read-out: Ratio IC50
Summary of the method: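 Ratio of cytotoxicity IC50 to H37Rv IC50; not calculated where H37Rv IC50 >100.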

[3] = biological target: T1, Enoyl-[acyl-carrier-protein] reductase [NADH] (Mycobacterium tuberculosis) (UniProt P9WGR1); experiment: Inhibition of Mycobacterium tuberculosis InhA at 5 uM using DDCoA as substrate relative to control
T1 sequence (whole entry): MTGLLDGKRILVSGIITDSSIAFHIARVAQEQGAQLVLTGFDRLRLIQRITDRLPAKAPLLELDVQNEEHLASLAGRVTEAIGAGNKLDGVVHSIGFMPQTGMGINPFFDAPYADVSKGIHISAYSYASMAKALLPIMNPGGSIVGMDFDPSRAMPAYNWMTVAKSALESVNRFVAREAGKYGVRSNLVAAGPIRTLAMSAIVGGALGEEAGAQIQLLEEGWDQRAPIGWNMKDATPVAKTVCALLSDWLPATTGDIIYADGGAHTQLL
Summary of the method: (§2)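 InhA enzyme assay run in triplicate with 2-trans-dodecenoyl-CoA as substrate analogue; inhibition followed as NADH oxidation to NAD+ at 340 nm. Compounds screened at 50 μM, selected ones also at 5 μM; IC50 from 4-parameter curve fit; GEQ as reference inhibitor.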

[4] = biological target: T2, Enoyl-[acyl-carrier-protein] reductase [NADH] (Mycobacterium tuberculosis, UniProt P9WGR1); experiment: Inhibition of Mycobacterium tuberculosis InhA using DDCoA as substrate; summary of the method: as §2
T2 sequence (P9WGR1 whole entry): T1 sequence (whole entry)

[5] = system: Mycobacterium tuberculosis; experiment: Antimycobacterial activity against Mycobacterium tuberculosis H37Rv; format: functional; summary of the method: as §1

Compound	IC50 [1] [µM]	MIC [1] [µM]	IC50 (Vero) [µM]	selectivity ratio [2]	inhibition [3] [%]	IC50 [4] [µM]	MIC [5] [µM]
Cc1cc(=O)oc2cc(N3C(=O)/C(=C/c4ccc5c(c4)c4ccccc4n5C)SC3=S)ccc12	20	20 (≈ 9.65 µg/mL)	296	14.8			
COc1ccc(-c2nnc(N3C(=O)/C(=C/c4ccc5c(c4)c4ccccc4n5C)SC3=S)s2)cc1		> 100	258				
COc1cccc(N2C(=O)/C(=C/c3ccc4c(c3)c3ccccc3n4C)SC2=S)c1		> 100	235				
O=C(c1ccc2[nH]ccc2c1)N1CCN(C2c3ccccc3-c3ccccc32)CC1		> 50					
Cn1c2ccccc2c2cc(/C=C3\SC(=S)N(c4nnc(-c5cccc(Cl)c5)s4)C3=O)ccc21		> 100	193				
Cn1c2ccccc2c2cc(/C=C3\SC(=S)N(c4nnc(-c5ccc(Br)cc5)s4)C3=O)ccc21		> 100	165				
Cn1c2ccccc2c2cc(/C=C3\SC(=S)N(c4ccccc4)C3=O)ccc21	75	> 100	240	3.2			
Cn1c2ccccc2c2cc(/C=C3\SC(=S)N(c4cccc(C(F)(F)F)c4)C3=O)ccc21		> 100	167				
Cn1c2ccccc2c2cc(/C=C3\SC(=S)N(c4nnc(-c5ccc(Cl)cc5)s4)C3=O)ccc21		> 100	245				
Cn1c2ccccc2c2cc(/C=C3\SC(=S)N(c4ccc(C(=O)O)cc4)C3=O)ccc21		> 100	263		54	2.82	
COc1ccc(N2C(=O)/C(=C/c3ccc4c(c3)c3ccccc3n4C)SC2=S)cc1OC	50	50 (≈ 23 µg/mL)	261	5.2			
Cn1c2ccccc2c2cc(/C=C3\SC(=S)N(c4cccc(O)c4)C3=O)ccc21	25	> 100	289	11.6	10		
Cc1cc(=O)[nH]c2cc(N3C(=O)/C(=C/c4ccc5c(c4)c4ccccc4n5C)SC3=S)ccc12		> 100	277				
COC(=O)c1ccc(N2C(=O)/C(=C/c3ccc4c(c3)c3ccccc3n4C)SC2=S)cc1		> 100	222				
Cn1c2ccccc2c2cc(/C=C3\SC(=S)N(c4nnc(-c5ccccc5F)s4)C3=O)ccc21		> 100	208				
COc1ccc(-c2csc(N/N=C/c3ccc4c(c3)c3ccccc3n4C)n2)cc1OC							21 (≈ 9.29 µg/mL)
Cn1c2ccccc2c2cc(/C=C3\SC(=S)N(c4ccc(Cl)cc4)C3=O)ccc21		> 100	213				
Cn1c2ccccc2c2cc(/C=C3\SC(=S)N(c4cc(C(=O)O)cc(C(=O)O)c4)C3=O)ccc21		> 100	210		12		
COc1cc(N2C(=O)/C(=C/c3ccc4c(c3)c3ccccc3n4C)SC2=S)cc(OC)c1OC		> 100	185				
Cn1c2ccccc2c2cc(/C=C3\SC(=S)N(c4nnc(-c5ccccc5Cl)s4)C3=O)ccc21		> 100	239				
